The target of the test is T1, Polyunsaturated fatty acid 5-lipoxygenase (Rattus norvegicus, UniProt P12527).
T1 sequence (P12527 whole entry): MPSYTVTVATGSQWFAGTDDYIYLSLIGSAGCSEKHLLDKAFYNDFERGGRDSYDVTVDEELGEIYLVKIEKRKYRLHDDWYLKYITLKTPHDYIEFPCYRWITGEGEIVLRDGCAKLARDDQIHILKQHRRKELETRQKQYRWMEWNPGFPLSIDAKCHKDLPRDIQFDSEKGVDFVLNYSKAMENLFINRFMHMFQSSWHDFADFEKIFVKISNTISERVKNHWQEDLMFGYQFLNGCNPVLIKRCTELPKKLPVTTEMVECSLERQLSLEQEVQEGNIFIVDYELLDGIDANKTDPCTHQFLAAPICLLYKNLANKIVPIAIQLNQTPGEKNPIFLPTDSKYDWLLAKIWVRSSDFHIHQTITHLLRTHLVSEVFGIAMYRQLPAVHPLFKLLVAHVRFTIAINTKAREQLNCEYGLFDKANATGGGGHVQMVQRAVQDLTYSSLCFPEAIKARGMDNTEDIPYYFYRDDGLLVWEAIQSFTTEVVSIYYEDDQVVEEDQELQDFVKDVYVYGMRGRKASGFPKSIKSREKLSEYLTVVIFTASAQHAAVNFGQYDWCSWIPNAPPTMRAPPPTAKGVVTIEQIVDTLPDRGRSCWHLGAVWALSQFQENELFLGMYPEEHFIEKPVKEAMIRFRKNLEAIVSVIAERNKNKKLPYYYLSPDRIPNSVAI
The experiment in a line: Ability to inhibit 5-lipoxygenase in rat basophilic leukemia cells. It counts as cell-based, RBL-1. The essentials:
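Enzyme: RBL cell sonicate high-speed supernatant, 25–50% ammonium sulfate cut, desalted on Sephadex G-25 (68 μg protein). Compound in ethanol preincubated 5 min with enzyme. Reaction started with 25 μM [1-14C]arachidonic acid, 30 °C for 5 min in 50 mM potassium phosphate pH 7.4 with 2 mM ATP and 2 mM CaCl2. Radio-TLC of 5-HPETE; IC50 from concentration series.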
Turning to `CCCCCCCCCCOc1c(OC)c(OC)cc2oc(-c3ccc(O)c(O)c3)cc(=O)c12`, the IC50 – broadly, the point on the concentration scale where inhibition reaches its midpoint – was found to be 18 nM.

For `CCCCOc1c(OC)cc2oc(-c3ccc(O)c(O)c3)cc(=O)c2c1OC`, the IC50 came to 52 nM.

In turn, `CCCCCCCCCCCCOc1cc(OC)c2c(=O)cc(-c3ccc(O)c(O)c3)oc2c1OC` came in with an IC50 of 33 nM.

In the case of `CCCCCCCCCCCCOc1cc2oc(-c3ccc(O)c(O)c3)cc(=O)c2c(O)c1OC`, half-maximal inhibition (IC50) required 140 nM.

As for `CCCCCCCCCCOc1c(OC)cc2oc(-c3ccc(O)c(O)c3)cc(=O)c2c1OC`, the IC50 was 17 nM.

As for `CCCCCCCCOc1c(OC)cc2oc(-c3ccc(OC(C)=O)c(OC(C)=O)c3)cc(=O)c2c1OC`, inhibition was half-maximal at 42 nM (IC50).

Turning to `COc1cc2oc(-c3ccc(O)c(O)c3)cc(=O)c2c(OCCC(C)C)c1OC`, half-maximal inhibition (IC50) required 16 nM.

`CCCCOc1c(OC)cc2oc(-c3ccc(OC(C)=O)c(OC(C)=O)c3)cc(=O)c2c1OC` showed an IC50 of 100 nM.

With `CCCCCCCCCCOc1c(OC)cc2oc(-c3ccc(OC(C)=O)c(OC(C)=O)c3)cc(=O)c2c1OC`, half-maximal inhibition (IC50) was put at 30 nM.

In turn, `CCCCCCCCCCCCCCOc1c(OC)cc2oc(-c3ccc(O)c(O)c3)cc(=O)c2c1O` returned an IC50 of 10000 nM.

As for `CCCCCCCCCCCCCCCCCCOc1c(OC)cc2oc(-c3ccc(O)c(O)c3)cc(=O)c2c1O`, the IC50 came to 10000 nM.

`CCCCCCCCCCCCCCCCOc1c(OC)c(OC)cc2oc(-c3ccc(O)c(O)c3)cc(=O)c12` came in with an IC50 of 140 nM.

In turn, `CCCCCCCCCCCCCCOc1c(OC)cc2oc(-c3ccc(O)c(O)c3)cc(=O)c2c1OC` yielded an IC50 of 70 nM.

For the compound `CCCCCCCCCCCCOc1cc2oc(-c3ccc(O)c(O)c3)cc(=O)c2c(OC)c1OC`, the IC50 amounted to 100 nM.

On to `CCCCCCCCCCCCOc1c(OC)cc2oc(-c3ccc(O)c(O)c3)cc(=O)c2c1O`, for which inhibition was half-maximal at 26 nM (IC50).

`COc1cc2oc(-c3ccc(O)c(O)c3)cc(=O)c2c(OC)c1OCCC(C)C`: half-maximal inhibition (IC50) was put at 26 nM.

`CCCCCCOc1c(OC)cc2oc(-c3ccc(OC(C)=O)c(OC(C)=O)c3)cc(=O)c2c1OC`: the IC50 came out at 50 nM.

`CCCCCCCCOc1c(OC)c(OC)cc2oc(-c3ccc(O)c(O)c3)cc(=O)c12` came in with an IC50 of 19 nM.

In turn, `CCCCCCOc1c(OC)c(OC)cc2oc(-c3ccc(O)c(O)c3)cc(=O)c12` gave an IC50 of 15 nM.

The compound `CCCCCCCCCCCCOc1cc(OC)c(OC)c2oc(-c3ccc(O)c(O)c3)cc(=O)c12` gave an IC50 of 22 nM.

The compound `CCCCCCCCCCCCCCCCCCOc1c(OC)c(OC)cc2oc(-c3ccc(O)c(O)c3)cc(=O)c12` displayed an IC50 of 9000 nM.

As to `COc1cc2oc(-c3ccc(OC(C)=O)c(OC(C)=O)c3)cc(=O)c2c(OC)c1OC`, the IC50 is 1000 nM.

Turning to `CCCCCCCCCCCCOc1c(OC)cc(OC)c2c(=O)cc(-c3ccc(O)c(O)c3)oc12`, the midpoint of inhibition, the IC50, lay at 110 nM.

`COc1cc(OC)c2c(=O)cc(-c3ccc(O)c(O)c3)oc2c1OC` gave an IC50 of 430 nM.

Take `CCCCCCOc1c(OC)cc2oc(-c3ccc(O)c(O)c3)cc(=O)c2c1O`: half-maximal inhibition (IC50) required 20 nM.

In turn, `CCCCOc1c(OC)cc2oc(-c3ccc(O)c(O)c3)cc(=O)c2c1O` had an IC50 of 15 nM.

The compound `CCCCCCCCCCOc1c(OC)cc2oc(-c3ccc(O)c(O)c3)cc(=O)c2c1O` yielded an IC50 of 11 nM.

`COc1cc2oc(-c3ccc(O)c(O)c3)cc(=O)c2c(O)c1OCCC(C)C` gave an IC50 of 9 nM.

Compound `CCCCCCCCCCCCOc1c(OC)cc2oc(-c3ccc(OC(C)=O)c(OC(C)=O)c3)cc(=O)c2c1OC` had an IC50 of 75 nM.

`CCCCCCCCCCCCCCOc1c(OC)c(OC)cc2oc(-c3ccc(O)c(O)c3)cc(=O)c12` showed an IC50 of 28 nM.

As to `CCCCCOc1c(OC)cc2oc(-c3ccc(O)c(O)c3)cc(=O)c2c1O`, half-maximal inhibition (IC50) required 22 nM.

Regarding `COc1cc2oc(-c3ccc(O)c(O)c3)cc(=O)c2c(OC)c1OC`, half-maximal inhibition (IC50) was put at 240 nM.

In turn, `CCCCCCCCCCCCCCCCCCOc1c(OC)cc2oc(-c3ccc(O)c(O)c3)cc(=O)c2c1OC` returned an IC50 of 10000 nM.

`CCCCCOc1c(OC)c(OC)cc2oc(-c3ccc(O)c(O)c3)cc(=O)c12` had an IC50 of 32 nM.

The compound `CCCCCCCCOc1c(OC)cc2oc(-c3ccc(O)c(O)c3)cc(=O)c2c1O` came in with an IC50 of 11 nM.

The compound `CCCCCCCCCCCCOc1c(OC)cc(O)c2c(=O)cc(-c3ccc(O)c(O)c3)oc12` yielded an IC50 of 110 nM.

`CCCCOc1c(OC)c(OC)cc2oc(-c3ccc(O)c(O)c3)cc(=O)c12` returned an IC50 of 45 nM.

As to `CCCCCOc1c(OC)cc2oc(-c3ccc(O)c(O)c3)cc(=O)c2c1OC`, the IC50 was 35 nM.

`CCCCCCCCCCCCCCCCCCOc1c(OC)cc2oc(-c3ccc(OC(C)=O)c(OC(C)=O)c3)cc(=O)c2c1OC` yielded an IC50 of 10000 nM.

`CCCCCCOc1c(OC)cc2oc(-c3ccc(O)c(O)c3)cc(=O)c2c1OC` came in with an IC50 of 14 nM.

As to `CCCCCCCCCCCCCCCCOc1c(OC)cc2oc(-c3ccc(O)c(O)c3)cc(=O)c2c1OC`, the IC50 amounted to 1500 nM.

Regarding `CCCCCCCCCCCCOc1c(OC)c(OC)cc2oc(-c3ccc(O)c(O)c3)cc(=O)c12`, the IC50 came to 18 nM.

In turn, `CCCCCOc1c(OC)cc2oc(-c3ccc(OC(C)=O)c(OC(C)=O)c3)cc(=O)c2c1OC` yielded an IC50 of 28 nM.

Turning to `CCCCCCCCCCCCCCCCOc1c(OC)cc2oc(-c3ccc(O)c(O)c3)cc(=O)c2c1O`, the IC50 came to 10000 nM.

`CCCCCCCCCCCCOc1c(OC)cc2oc(-c3ccc(O)c(O)c3)cc(=O)c2c1OC` came in with an IC50 of 30 nM.

For `CCCCCCCCCCCCCCOc1c(OC)cc2oc(-c3ccc(OC(C)=O)c(OC(C)=O)c3)cc(=O)c2c1OC`, half-maximal inhibition (IC50) required 10000 nM.

`CCCCCCCCCCCCCCCCOc1c(OC)cc2oc(-c3ccc(OC(C)=O)c(OC(C)=O)c3)cc(=O)c2c1OC`: inhibition was half-maximal at 10000 nM (IC50).

As for `CCCCCCCCCCCCOc1cc(O)c2c(=O)cc(-c3ccc(O)c(O)c3)oc2c1OC`, the IC50 is 180 nM.

As for `COc1cc(O)c2c(=O)cc(-c3ccc(O)c(O)c3)oc2c1OC`, 110 nM corresponded to half-maximal inhibition (IC50).

Turning to `CCCCCCCCOc1c(OC)cc2oc(-c3ccc(O)c(O)c3)cc(=O)c2c1OC`, the 50% inhibitory concentration (IC50) came out at 22 nM.

On to `COc1cc2oc(-c3ccc(O)c(O)c3)cc(=O)c2c(O)c1OC` [CIRSILIOL], for which the IC50 was 95 nM.

For the origin of these results see ChEMBL document CHEMBL1123544, “Syntheses of 5,6,7- and 5,7,8-trioxygenated 3',4'-dihydroxyflavones having alkoxy groups and their inhibitory activities against arachidonate 5-lipoxygenase” (J Med Chem, 1986).
